Compound activity from PubChem BioAssay.
SIRT5 block = SIRT5 desuccinylase inhibitors, primary screen, biochemical, fluorescence imaging, single point, set 5 | NAD-dependent protein deacylase sirtuin-5, mitochondrial (Homo sapiens), Q9NXA8 | Purified SirT5, succinyl-peptide AMC, trypsin-coupled fluorescence | inhibition, % at 15 µM | 330,000 tested, 1.1% active | AID 652115, 2013; in the data active = inhibition above about 15%; inconclusive = no clear call, values can overlap the other calls
E-sel inducer = E-selectin induction in HUVECs, primary screen, imaging, HUVEC, immunofluorescence imaging, single point; normalized: neutral wells 0, TNF-alpha wells 100; activation, % at 7.58 µM; 260,000 tested, 0.37% active; AID 686992, 2013;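 active = mean E-selectin-positive cell signal at least 10% of the positive control, reached in at least 60% of replicates, without over 20% cell loss; inconclusive = no rule given, readout overlaps actives, possibly toxicity-flagged; inactive = the rest, including those meeting only one limit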
Target sequence (P16581 whole entry, looked up): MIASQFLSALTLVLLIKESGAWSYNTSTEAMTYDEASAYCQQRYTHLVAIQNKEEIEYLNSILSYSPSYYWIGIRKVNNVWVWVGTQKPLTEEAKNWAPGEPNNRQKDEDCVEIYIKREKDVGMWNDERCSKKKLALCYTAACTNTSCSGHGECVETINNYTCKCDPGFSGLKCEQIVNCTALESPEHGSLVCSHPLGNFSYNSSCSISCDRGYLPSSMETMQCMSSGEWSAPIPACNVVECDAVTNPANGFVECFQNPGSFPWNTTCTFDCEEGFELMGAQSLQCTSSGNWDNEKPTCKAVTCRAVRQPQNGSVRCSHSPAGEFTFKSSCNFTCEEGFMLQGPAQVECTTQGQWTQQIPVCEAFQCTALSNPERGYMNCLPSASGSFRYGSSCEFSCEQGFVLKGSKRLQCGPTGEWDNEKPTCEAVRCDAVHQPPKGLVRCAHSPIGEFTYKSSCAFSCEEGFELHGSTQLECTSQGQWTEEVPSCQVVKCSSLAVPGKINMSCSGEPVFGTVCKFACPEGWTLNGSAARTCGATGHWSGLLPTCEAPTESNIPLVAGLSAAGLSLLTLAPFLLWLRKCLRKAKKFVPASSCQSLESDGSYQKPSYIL
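Read-out basis: % PE-positive cells; Test system: HUVEC primary endothelial cells; Technique: immunofluorescence imaging; Dosing: single-point compound dose.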
DENV2 CPE rescue = inhibitors of DENV2 cytopathic effect, primary screen, cell-based, plate reader, single concentration; 350,000 tested, 1.7% active; CPE inhibition, % at 9.99 µM; AID 651640, 2012; DENV2-infected cells, cytopathic effect rescue; in the data active = CPE inhibition above about 20%, passing the limit was not always enough; inconclusive = no clear call, values can overlap the other calls; tested in BHK-21 cells;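 also: 0% = median of neutral control wells and 100% = median of positive control wells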
* hit, by the source's call; ? = inconclusive; / = no result given. A selection: hits, their analogues and other compounds. The true share with any hit is near 2.8%.

SMILES	SIRT5 block	E-sel inducer	DENV2 CPE rescue
COC(=O)[C@H]1[C@H](CO)[C@H]2Cn3c(ccc(-c4ccccc4OC)c3=O)[C@H]2N1CC1CCCCC1	-5.0	-0.3	-4.1
C[C@@H]1CN([C@@H](C)CO)C(=O)c2cccc(N(C)C)c2O[C@H]1CN(C)C(=O)Nc1ccc2c(c1)OCO2	-6.3	0.1	-3.6
COc1ccccc1CNC(=O)C[C@H]1C[C@H]2c3cc(NC(=O)NC4CCCC4)ccc3O[C@H]2[C@H](CO)O1	2.8	0.0	7.5
O=C(C[C@H]1C[C@@H]2c3cc(NC(=O)NC4CCCC4)ccc3O[C@@H]2[C@H](CO)O1)NCc1ccncc1	2.4	0.1	0.9
C[C@H]1CN([C@@H](C)CO)C(=O)c2cc(-c3ccc(C(=O)N(C)C)cc3)cnc2O[C@@H]1CN(C)C(=O)c1ccncc1	2.9	0.0	-7.3
Cc1ccc(-c2ccc([C@@H]3[C@H](CO)N4CCCCN(C(=O)Nc5cccc(F)c5)C[C@@H]34)cc2)cc1	0.0	/	12.8
C[C@@H]1CCCCO[C@@H](CN(C)C(=O)Nc2ccc3c(c2)OCO3)[C@@H](C)CN([C@H](C)CO)C(=O)c2cc(NS(=O)(=O)c3ccc(Cl)cc3)ccc2O1	3.5	0.2	-6.9
O=C(Nc1cccc(O)c1)c1ccc(S(=O)(=O)N2CCCCCC2)cc1	4.0	0.6	-2.8
C[C@@H]1CCCCO[C@@H](CN(C)CC2CC2)[C@@H](C)CN([C@H](C)CO)C(=O)c2cc(NS(=O)(=O)c3ccc(Cl)cc3)ccc2O1	-1.4	0.0	47.9*
C[C@H]1CN([C@@H](C)CO)C(=O)c2cccc(NS(C)(=O)=O)c2O[C@@H]1CN(C)Cc1ccc(Oc2ccccc2)cc1	2.0	31.8*	7.9
CC(C)CC#Cc1ccc2c(c1)O[C@H](CN(C)C(=O)c1cccc(F)c1)[C@@H](C)CN([C@H](C)CO)S2(=O)=O	21.6*	-0.9	-1.9
O=C(CC1NCCN(Cc2ccccc2)C1=O)Nc1ccccc1 (stereo not drawn)	/	0.1	71.6*
O=C(C[C@H]1CC[C@H]2[C@@H](COC[C@H](O)CN2Cc2cc(F)ccc2F)O1)N1CCc2ccccc2C1	-2.6	0.1	11.0
CN(C)c1ncnc2c1ncn2-c1ccccc1	-4.2	-0.2	-2.6
CN1CCN(C(=O)C[C@H]2C=C[C@H](NC(=O)Nc3ccccc3F)[C@@H](CO)O2)CC1	-2.0	-0.6	?
C[C@H](NC(=O)C[C@@H]1CC[C@@H]2[C@H](COC[C@H](O)CN2C(=O)Nc2ccccc2)O1)c1ccccc1	2.5	0.1	34.1*
NS(=O)(=O)c1ccc(NC(=O)Nc2ccccc2)cc1	-0.8	1.2	-2.7
N#C[C@@H]1[C@H](c2ccccc2C2=CCCC2)[C@H](CO)N1C(=O)NC1CCCC1	3.8	0.2	1.9
C[C@@H]1CN([C@H](C)CO)C(=O)c2cc(NC(=O)Nc3ccc(C(F)(F)F)cc3)ccc2O[C@@H](C)CCCCO[C@@H]1CN(C)C(=O)Cc1ccccc1	-0.3	1.0	81.9*
C[C@H]1CN([C@@H](C)CO)C(=O)c2cc(-c3cccc(F)c3)cnc2O[C@H]1CN(C)Cc1cccnc1	-6.9	-0.6	13.1
C[C@H](CO)N1C[C@H](C)[C@@H](CN(C)Cc2ccc(-c3ccccc3)cc2)Oc2ccc(NC(=O)Nc3ccccc3)cc2C1=O	3.6	0.0	-12.2
O=C(C[C@H]1C=C[C@H](NC(=O)Nc2ccc(F)cc2)[C@@H](CO)O1)NCCN1CCCC1	-1.8	0.2	-7.0
C[C@H](CO)N1C[C@H](C)[C@@H](CN(C)C(=O)Nc2ccc(C(F)(F)F)cc2)OCCCC[C@H](C)Oc2ccc(NS(=O)(=O)c3ccc(F)cc3)cc2C1=O	4.4	/	94.5*
C[C@H]1CN([C@@H](C)CO)C(=O)c2cc(C#Cc3cccnc3)cnc2O[C@@H]1CN(C)Cc1ccncc1	/	-3.7	-2.7
COc1ccc(NC(=O)Nc2ccc3c(c2)C(=O)N([C@@H](C)CO)C[C@H](C)[C@H](CN(C)C(=O)C2CCCCC2)OCCCC[C@H](C)O3)cc1	-1.6	0.3	6.1
SMILES	SIRT5 block	E-sel inducer	DENV2 CPE rescue
CC(C)C[C@H](NC(=O)c1nc[nH]c1C(=O)NC1CCN(C(=O)OC(C)(C)C)CC1)C(=O)OCc1ccccc1	-1.5	/	6.1
Cc1ccccc1-c1ccc2c(c1)O[C@H](CN(C)C(=O)Nc1ccc(F)cc1)[C@@H](C)CN([C@@H](C)CO)S2(=O)=O	/	0.0	/
C[C@@H]1CN([C@H](C)CO)C(=O)Cc2cc(NC(=O)CCC(F)(F)F)ccc2O[C@H]1CN(C)Cc1ccc2c(c1)OCO2	4.2	-3.0	44.8*
C[C@H]1CN([C@@H](C)CO)C(=O)c2cc(NS(=O)(=O)c3ccc(F)cc3)ccc2O[C@@H]1CN(C)Cc1ccc(-c2ccccc2)cc1	15.4*	1.3	-5.7
CCCC#Cc1ccc([C@H]2[C@H](CO)N3CCCCN(CC4CCOCC4)C[C@@H]23)cc1	4.7	0.0	55.6*
C[C@H]1CN([C@@H](C)CO)C(=O)c2cccc(NS(C)(=O)=O)c2O[C@H]1CN(C)Cc1ccncc1	-0.5	-7.3	3.7
C[C@@H]1CN([C@@H](C)CO)C(=O)c2cc(NS(=O)(=O)c3cn(C)cn3)ccc2O[C@@H](C)CCCCO[C@@H]1CN(C)C(=O)Cc1ccccc1	-1.0	0.1	63.2*
O=C(NC(Cc1ccccc1)c1nc2ccccc2[nH]1)c1cccc([N+](=O)[O-])c1 (stereo not drawn)	/	83.2*	/
CC(C)CNC(=O)C1(C)CCCN1C(=O)c1csnn1 (stereo not drawn)	-0.5	2.3	1.5
C[C@H]1CN([C@@H](C)CO)C(=O)Cc2cc(NS(=O)(=O)c3ccccc3)ccc2O[C@@H]1CN(C)Cc1ccncc1	-2.8	-20.9	-2.7
CO[C@H](CN(C)CC1CCOCC1)[C@@H](C)CN(C(=O)Nc1ccc(F)cc1)[C@H](C)CO	-4.4	0.0	0.2
CCCNC(=O)Nc1ccc2c(c1)OC[C@H](C)N(C(=O)C1CC1)C[C@@H](C)[C@@H](OC)CN(C)C2=O	8.2	0.1	?
O=C(CCS(=O)(=O)Cc1ccccc1F)NCCc1ccc(Cl)cc1	16.6*	/	2.4
